Activity calls are given as the source filed them.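 How the source made its calls: active means maximum enhancement above 22% with a fitted EC50 greater than zero; inactive means the rest.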
test system: not listed separately; assay: mutant MDM2 reporter signal enhancers, dose response, cell-based, luciferase luminescence (AID 1442); details: mutant MDM2 reporter cells, luciferase luminescence enhancement, 2 h; hits give high values
Outline: (§1)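 Test system: MDM2-luciferase fusion reporter cells; times: 2 h compound exposure, 37 °C; measured by: luminescence; evaluation: blank-corrected % enhancement vs untreated cells; control set: cells without compound as reference, wells for blank correction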

| Structure (SMILES) | maximum enhancement |
| --- | --- |
| COc1ccccc1-c1cc(SC)c(C#N)c(=O)o1 | 18% (inactive) |
| CCN(CC)c1ccc(/C=C2/C(=O)c3ccc(C(=O)O)cc3C2=O)cc1 | 15.6% (inactive) |
| O=C1C(Cl)=C(N2CCCCC2)C(=O)C(Cl)=C1c1cnc(N2CCCCC2)s1 | 16.3% (inactive) |
| Cc1ccc(C=C2C(Cl)=C(Cl)C(Cl)=C2Cl)cc1 | 10.2% (inactive) |

test system: mutant MDM2 reporter cells, luciferase luminescence enhancement, 2 h; assay: as above; details: not given
Outline: as §1

| Structure (SMILES) | EC50 |
| --- | --- |
| CN(C)C(=S)SSC(=S)N(C)C | 0.08 µM |
| C=C1C(=O)O[C@@H]2C[C@@H](C)[C@@H]3C=CC(=O)[C@@]3(C)[C@@H](O)[C@H]12 | 1.11 µM |
| O=C(Cn1ncc(Cl)c(Cl)c1=O)NCC1CCCCC1 | 2.08 µM |
| COc1cc(/C=C2\COC/C(=C\c3cc(OC)c(OC)c(OC)c3)C2=O)cc(OC)c1OC | 648 µM |
| COc1cccc(OC)c1C(=O)NNC(=O)c1cccc(COc2ccc3c(c2)CCC3)c1 | 562 µM (inactive) |
| Cc1cc(C)nc(S/C=C/C(=O)c2ccccc2)n1 | 0.79 µM |
| CCN(CC)c1ccc(/C=C2\C(=O)c3ccc(C(=O)O)cc3C2=O)cc1 | 216 µM (inactive) |
| CCOC(=O)C1=C(c2ccccc2)O/C(=C(/C#N)C(F)(F)F)S1 | 40.8 µM |
| CC(C)c1ccc2c(c1)C1(NN=C(c3ccccc3)S1)C(=O)N2 (configuration not stated) | 1.42 µM |
| COc1ccc(NC(=O)/C(Cl)=C(/Cl)S(=O)Cc2ccc(Cl)cc2)cn1 (configuration not stated) | 0.46 µM |
| CC(NC(=O)Cn1ncc(Cl)c(Cl)c1=O)C12CC3CC(CC(C3)C1)C2 (configuration not stated) | 41.6 µM |
| CN(C)c1nc(=NCc2ccco2)ss1 | 0.1 µM |
| CC1=NN(c2cccc(C(=O)O)c2)C(=O)/C1=C\C=C/c1ccccc1 | 92.9 µM |
| COc1ccc(CS(=O)/C(Cl)=C(/Cl)C(=O)Nc2ccc(OC)nc2)cc1 (configuration not stated) | 3.41 µM |
| CCSc1nc2ccccc2n1C(=O)/C=C\c1ccc(OC)c(OC)c1 | 1630 µM |
| CC(C)c1ccc(OCc2cccc(C(=O)N/N=C/c3cccnc3)c2)cc1 | 200 µM (inactive) |
| COCCNC(=O)/C(C#N)=C/c1cccc(/C=C(\C#N)C(=O)NCCOC)c1 | 0.73 µM |

| Structure (SMILES) | EC50 |
| --- | --- |
| CCOC(=O)N1C/C(=C\c2ccccc2)C(=O)/C(=C/c2ccccc2)C1 | 1.94 µM |
| Cc1ccc2c(c1)c1ccc3c(c1n2C)C(=O)C=CC3=O | 1.83 µM |
| Cc1cc(C)nc(S/C=C/C(=O)c2ccc(F)cc2)n1 | 2.67 µM |
| Cc1cccc2c1c1ccc3c(c1n2C)C(=O)C=CC3=O | 1.43 µM |
| COC(=O)CSC1=C(C#N)C(=O)NC(c2ccccc2)S1 (configuration not stated) | 4.1 µM |
| O=C(/C=C/c1cccc([N+](=O)[O-])c1)n1cnc2ccccc21 | 1.72 µM |
| O=C(/C=C/c1cccnc1)/C=C/c1cccnc1 | 0.58 µM |
| CCSc1nc2ccccc2n1C(=O)/C=C/c1ccc(OC)c(OC)c1 | 1.13 µM |
| CN(C(=O)c1cccc(COc2ccc(Cl)cc2Cl)c1)c1ccccc1 | 15.6 µM (inactive) |
| C=CS(=O)(=O)c1ccc(Oc2ccc(S(=O)(=O)C=C)cc2)cc1 | 1.5 µM |
| COc1ccc(NC(=O)/C(Cl)=C(/Cl)S(=O)Cc2ccc(C)cc2)cn1 (configuration not stated) | 0.84 µM |
| C=CCSc1nc2ccccc2n1C(=O)/C=C/c1cc(OC)c(OC)c(OC)c1 | 1.16 µM |
| CC(C)CC(=O)/C=C/n1c(=S)oc2ccccc21 | 4.79 µM |
| CCOC(=O)/C=C/C(=O)Nc1ccccc1-c1ccccc1NC(=O)/C=C/C(=O)OCC | 1320 µM |
| CCN1C/C(=C/c2ccc(OC)c(O)c2)C(=O)/C(=C/c2ccc(OC)c(O)c2)C1 | 888 µM |
| Nc1cccc2c1C(=O)N(C(=O)/C=C/c1cccc(Br)c1)C2=O | 16.5 µM |

Source: PubChem BioAssay AID1442 (PCMD, 2008)
